# The list is not random: actives were taken first. Their share in the collection is about 0.94%.
# PKA-R1A act: PKA-R1A complex activation. PKA-R1A dissociation, Cy5-IP20 fluorescence polarization; scaled: DMSO 0%, 113 µM cGMP 100%. activation, % at 11.4 µM. 340,000 compounds, 0.083% hits;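 active = percent activation above the mean of all tested compounds plus 3 SD, cut at about 19% in these data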;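 also: higher means more PKAc released from R1A so a rise in polarization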
# aDG glyco up: increases alpha dystroglycan glycosylation. Pro5-aDG cells, alpha-DG glycosylation AlphaScreen (IIH6); 0% Pro5, 100% B10-LARGE cell signal. activation, % at 10 µM. 360,000 compounds, 0.22% hits;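 active = activation of at least 8% versus controls, or a plate z-score of at least 8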;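 also: Pro5 are CHO cells carrying HIG-tagged alpha-DG that lacks glycosylation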
# CTSL1 counter: cathepsin L1 inhibition, PFM18AAP counter-screen; recombinant F. hepatica cathepsin L1, Z-Leu-Arg-MCA fluorescence; inhibition, % at 5.96 µM; 300,000 compounds, 0.49% hits; AID 1906;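 active = inhibition above the mean of all tested compounds plus 3 SD, set per screening campaign, cut at about 17% in these data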;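 also: 0% = plate median of test compound wells and 100% = 1 µM Z-Phe-Ala-diazomethylketone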
# PKA-R2B act: activates the human PKA-R2B holoenzyme complex | 340,000 compounds, 0.079% hits | activation, % at 11.4 µM | PKA-R2B holoenzyme dissociation, Cy5-IP20 fluorescence polarization; R2B truncated from residue 108, S112A mutant; 0% DMSO only, 100% 113 µM cGMP | P22694+P31323;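 active = activation above a cutoff set at the mean over all compounds plus 3 SD, cut at about 18% in these data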;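 also: higher means more holoenzyme dissociation and a rise in polarization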
# UCH37 DUB inh: blocks the human deubiquitinase UCH37; purified proteasome/UCH37, Ub-AMC cleavage fluorescence; inhibition, % (no concentration beside the values); 330,000 compounds, 0.33% hits;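 active = mean inhibition over replicate wells above about 20%, limit read from the data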;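 also: 0% = compound-free wells with enzyme and 100% = wells lacking proteasome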
# Target sequence (Q9Y5K5 whole entry, looked up): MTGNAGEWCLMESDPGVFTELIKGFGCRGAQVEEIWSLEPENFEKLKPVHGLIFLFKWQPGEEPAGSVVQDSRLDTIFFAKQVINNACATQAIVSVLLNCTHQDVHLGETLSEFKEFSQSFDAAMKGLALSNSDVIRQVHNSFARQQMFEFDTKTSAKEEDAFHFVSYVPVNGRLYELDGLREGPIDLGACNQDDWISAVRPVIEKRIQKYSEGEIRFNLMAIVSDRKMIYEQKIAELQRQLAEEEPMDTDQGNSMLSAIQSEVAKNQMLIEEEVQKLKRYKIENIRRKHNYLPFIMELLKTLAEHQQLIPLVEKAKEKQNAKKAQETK
#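 Assay system: Proteasome-bound UCH37. Buffer or medium: pH 7.4 Tris-HCl (50 mM) with ovalbumin, ATP-MgCl2, DTT. Incubation: 30 min preincubation with enzyme, 25 min cleavage at room temperature. Measured by: fluorescence, ex 355 nm, em 460 nm. Read-out basis: percent inhibition. Control set: wells without proteasome as full block, compound-free enzyme plus substrate as uninhibited.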
# R2B FP artifact: FP assay interference, PKA-R2B counter-screen | shares compounds with PKA-R2B act | FP artifact counterscreen, fluorescence polarization | activation, % at 11.4 µM | 270 compounds, 6% hits | AID 504796; in the data active = activation above about 20%;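 also: Cy5 labelled IP20 peptide probe with compound but no PKA protein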
# PKA-R2B act conf: PKA-R2B complex activation, confirmation. AID 504797. activation, % at 11.4 µM. shares compounds with PKA-R2B act. 270 compounds, 9% hits. fluorescence polarization; in the data active = activation above about 19%
# * marks the source's active call; other numbers are inactive results; i = inactive; nt = not tested or not shown.
SMILES,PKA-R1A act,aDG glyco up,CTSL1 counter,PKA-R2B act,UCH37 DUB inh,R2B FP artifact,PKA-R2B act conf
Fc1ccc(-c2nc3c4ccccc4ccn3c2CC2CCCCC2)cc1,nt,4,nt,nt,nt,nt,nt
CC(=O)NCC(=O)OC(C)C(=O)Nc1ccc(C(C)=O)cc1 (centres undefined),0,0,-15,19*,2,-3,2
COCCn1c(SCC(=O)NCCc2ccccc2)nc2c([nH]c3ccccc32)c1=O,-6,0,-1,20*,-3,3,0
COc1cccc(CNC(=O)CCSCc2ccccc2F)c1,5,0,-3,20*,1,-2,-1
CN(C)S(=O)(=O)c1cccc(-c2cn3ccccc3n2)c1,4,0,0,19*,-1,5,4
O=c1c2c3c(sc2ncn1N=Cc1ccco1)CCCC3,nt,nt,nt,nt,4,nt,nt
COc1ccc(C(C)=O)cc1CSc1nc2ccccc2c(=O)n1-c1ccccc1,2,1,1,-4,5,nt,nt
O=C(COC(=O)CCNS(=O)(=O)c1ccccc1)NC1CC1,-2,0,nt,19*,-1,4,0
Cc1cc2ccccc2n1CCNC(=O)C1CCCC1,2,0,2,2,0,nt,nt
COc1ccc(NC(=O)CCNC(=O)Cn2cnc3ccccc3c2=O)cc1OC,-2,0,-5,21*,1,2,-3
O=C(CCCN1C(=O)c2ccccc2C1=O)NCc1ccc(F)cc1,2,0,5,-2,4,nt,nt
CCOc1cc(/C=N/n2c(C)nc3ccccc3c2=O)ccc1O,-10,0,1,20*,nt,2,3
COc1ccc(NS(=O)(=O)c2cc(NC(=O)c3ccccc3F)ccc2N2CCCC2)cc1,-10,0,3,19*,0,-3,-3
Cc1nn(CC(=O)OCC(=O)Nc2ccccc2[N+](=O)[O-])c(C)c1[N+](=O)[O-],4,0,2,19*,4,-1,3
O=C(N[C@@H](Cc1ccccc1)C(=O)O)c1ccc(C(F)(F)F)cc1,8,0,1,-4,4,nt,nt
N#Cc1c(Nc2ccccc2)sc(C(=O)c2ccc(F)cc2)c1N,3,0,1,-11,-11,nt,nt
COc1ccc(N(C(=O)c2ccco2)C(C(=O)NC2CCCCC2)c2cccs2)cc1OC (centres undefined),-4,0,0,14,2,nt,nt
CC(=O)NS(=O)(=O)c1ccc(N=NN2CCOCC2)cc1,3,0,-1,23*,5,1,9
CN(C)c1ccc(N=Nc2ccc(S(=O)(=O)O)cc2)c2ccccc12,-8,0,2,30*,17,-2,11
COc1cccc(Nc2nc(NCCO)nc(N3CCCC3)n2)c1,7,0,-2,22*,5,-1,1
Cc1onc(-c2ccccc2)c1C(=O)NN=Cc1ccc(O)c([N+](=O)[O-])c1,nt,nt,nt,nt,15,nt,nt
Cc1ccc2c(CC(=O)O)coc2c1,8,0,-3,19*,3,0,-1
Cc1cc(N2CCCC2=O)ccc1S(=O)(=O)N1CCOCC1,12,0,0,23*,6,1,5
CON=C(Cn1ncc(N2CCCC2)c(Cl)c1=O)c1ccc(Cl)cc1,nt,nt,nt,nt,8,nt,nt
N#CC(C#N)=C1C=C2C=C(N3CCOCC3)CCC2CC1 (centres undefined),-9,-1,nt,-2,11,nt,nt
SMILES,PKA-R1A act,aDG glyco up,CTSL1 counter,PKA-R2B act,UCH37 DUB inh,R2B FP artifact,PKA-R2B act conf
CC(C)(C)OC(=O)N[C@@H](Cc1ccccc1)c1nnc(SCC(N)=O)o1,-6,0,1,5,-6,nt,nt
O=C1NCCCN1C1OC(CO)C(O)C1O (centres undefined),11,0,nt,22*,nt,6,6
O=C(CNC(=O)c1ccco1)NN=Cc1ccccc1[N+](=O)[O-],nt,nt,nt,nt,5,nt,nt
CCC1NC(=O)c2cc(S(N)(=O)=O)c(Cl)cc2N1 (centres undefined),10,1,0,21*,-16,4,2
O=C(NN=Cc1cc2c(cc1Cl)OCO2)c1ccncc1,nt,nt,nt,nt,0,nt,nt
Cn1nnnc1SC(C(=O)Nc1ccc(F)cc1)c1ccccc1 (centres undefined),0,0,5,-1,-2,nt,nt
CCN1C(=O)/C(=C/N(C)c2ccccc2)OC1=S,4,0,-1,1,9,nt,nt
Clc1cccc(-c2ccc(C=Nn3cnnc3)o2)c1Cl,nt,nt,nt,nt,5,nt,nt
CCOC(=O)C1=C(c2ccccc2)NC(SCC(=O)Nc2ccccc2C)=C(C#N)C1c1ccco1 (centres undefined),2,0,2,19*,0,4,1
COc1ccc(OC)c(C=NNC(=O)c2cc[n+](CC(=O)c3ccccc3)cc2)c1,nt,nt,nt,nt,-15,nt,nt
CCN1C(=O)/C(=C2/C=Cc3ccccc3N2CC)SC1=S,-5,0,0,3,3,nt,nt
CCc1nc2ccccc2c(C(=O)OCC(=O)NCCCN2CCCC2=O)c1C,7,0,1,19*,4,0,-3
COc1ccc(C=NNc2nnc(-c3ncc[nH]3)c3ccccc23)cc1,nt,nt,nt,nt,-47,nt,nt
COc1ccc(S(=O)(=O)NC(C)C(=O)O)cc1 (centres undefined),-6,0,7,4,0,nt,nt
CCCNC(=O)N(C)C[C@H]1Oc2ncc(C#CCc3ccccc3)cc2C(=O)N([C@H](C)CO)C[C@H]1C,3,0,nt,-1,nt,nt,nt
CC(C)CCNC(=O)CON=Cc1ccccc1OC(F)F,nt,nt,nt,nt,3,nt,nt
CC1=NN(c2nc(-c3ccc(Cl)cc3)cs2)C(=O)C1,6,0,0,20*,4,0,4
COC(=O)N/N=C/c1cn(CCOc2ccccc2)c2ccccc12,-1,0,3,20*,nt,2,-1
COCCCNC(=O)c1c(N)n(N=Cc2ccccn2)c2nc3ccccc3nc12,nt,nt,nt,nt,-8,nt,nt
CCOC(=O)c1ccc(N(C(=O)CNC(=O)c2ccco2)C(C(=O)NCC2CCCO2)c2ccc(OC)c(OC)c2)cc1 (centres undefined),7,0,-2,19*,0,2,-2
C=CCNC(=S)NN=C(C)c1cccnc1,nt,nt,nt,nt,0,nt,nt
CCOC(=O)N1CCC(Nc2c(NCCCN(C)Cc3ccccc3)c(=O)c2=O)CC1,10,0,-1,20*,8,0,2
